Measured values from ChEMBL document CHEMBL1141603, “2-aryloxy-4-alkylaminopyridines: discovery of novel corticotropin-releasing factor 1 antagonists” (J Med Chem, 2008).
Values after ≈ are worked out from the molar mass of the structure shown. Blank lines part the entries; values can stand above or below the compound they belong to. Active and inactive are the calls of the source. No cut-off for these calls is given here.

Key:
[1] = target: T1, Corticotropin-releasing factor receptor 1 (Rattus norvegicus, UniProt P35353); experiment: (§1) Displacement of [125I]oCRF from rat CRF1 after 2 hrs by Betaplate scintillation counter
T1 sequence (P35353 whole entry): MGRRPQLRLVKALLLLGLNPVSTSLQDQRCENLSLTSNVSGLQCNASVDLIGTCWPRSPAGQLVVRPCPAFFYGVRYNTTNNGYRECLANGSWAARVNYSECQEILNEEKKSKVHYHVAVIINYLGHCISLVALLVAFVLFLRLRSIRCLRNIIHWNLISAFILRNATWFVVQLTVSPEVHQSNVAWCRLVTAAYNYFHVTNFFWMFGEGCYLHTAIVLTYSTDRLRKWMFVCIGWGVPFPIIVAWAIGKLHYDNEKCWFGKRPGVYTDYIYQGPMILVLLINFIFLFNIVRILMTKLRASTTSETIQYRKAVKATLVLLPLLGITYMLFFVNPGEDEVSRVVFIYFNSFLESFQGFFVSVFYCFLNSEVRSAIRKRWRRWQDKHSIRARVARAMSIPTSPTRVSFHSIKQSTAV

[2] = tested on: Rattus norvegicus; experiment: Ex vivo displacement of [125I]oCRF from CRF1 receptor in Sprague-Dawley rat brain cortex at 3.2 mg/kg, po after 2 hrs by Betaplate scintillation counter; assay type: functional
Summary of the method: (§2)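 Male Sprague–Dawley rats (200–300 g) dosed orally 3.2 mg/kg; killed usually 1 h later, brain and pituitary frozen. Tissue at 25 mg wet wt/mL in PIPES pH 7.0 buffer with MgCl2, EGTA, bacitracin, aprotinin, incubated with 40 pM 125I-oCRF 2 h at room temperature; nonspecific with 1 µM rat/human CRF. Pellets centrifuged, rinsed, filtered, scintillation counted.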

[3] = tested on: Rattus norvegicus; experiment: Ex vivo displacement of [125I]oCRF from CRF1 receptor in Sprague-Dawley rat pituitary at 3.2 mg/kg, po after 2 hrs by Betaplate scintillation counter; assay type: functional; summary of the method: as §2
[4] = Metabolic stability in human liver microsomes assessed as half life; assay type: ADME, Microsome
[5] = Intrinsic clearance in human liver microsomes; assay type: ADME, Microsome
[6] = Dissociation constant, pKa of the compound; assay type: physicochemical
[7] = Clearance in Beagle dog at 1.0 mg/kg, iv; assay type: ADME, organism-based, Canis lupus familiaris; design: dose 1 mg/kg, route intravenous; conditions: in vivo
Summary of the method: (§3)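 Four beagles (2 male, 2 female, 8–15 kg), 1.0 mg/kg into cephalic vein; fasted ~21 h predose, fed ~3.5 h postdose. Serum sampled from jugular at 0.083–24 h, assayed by GC-MS (LLOQ 1.0 ng/mL). Noncompartmental: linear trapezoid AUC/AUMC, kel from log-linear terminal slope, t1/2 = 0.693/kel, CL = dose/AUC, VDss = CL·AUMC/AUC, VDγ = CL/kel.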

[8] = Volume of distribution at steady state in Beagle dog at 1.0 mg/kg, iv; assay type: ADME, organism-based, Canis lupus familiaris; design: dose 1 mg/kg, route intravenous; conditions: in vivo, read-out: Vdss; summary of the method: as §3
[9] = Volume of distribution at terminal elimination phase in Beagle dog at 1.0 mg/kg, iv; assay type: ADME, organism-based, Canis lupus familiaris; design: dose 1 mg/kg, route intravenous; conditions: in vivo; summary of the method: as §3
[10] = Half life at terminal elimination phase in Beagle dog at 1.0 mg/kg, iv; assay type: ADME, organism-based, Canis lupus familiaris; design: dose 1 mg/kg, route intravenous; conditions: in vivo; summary of the method: as §3
[11] = Cmax in fasted Beagle dog at 5.0 mg/kg, po; assay type: ADME, organism-based, Canis lupus familiaris; design: dose 5 mg/kg, route oral; conditions: in vivo
Summary of the method: (§4)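 Fasted beagles (fasted ~21 h, food ~3.5 h postdose) gavaged with drug suspended in 0.1% methyl cellulose pH 2. Jugular serum taken 0.25–24 h, GC-MS quantitation (LLOQ 1.0 ng/mL). Cmax and Tmax from observed profiles; F = (dose i.v.·AUC p.o.)/(dose p.o.·AUC i.v.), AUC by linear trapezoid with log-linear extrapolation.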

[12] = Tmax in fasted Beagle dog at 5.0 mg/kg, po; assay type: ADME, organism-based, Canis lupus familiaris; design: dose 5 mg/kg, route oral; conditions: in vivo; summary of the method: as §4
[13] = Oral bioavailability in fasted Beagle dog at 5.0 mg/kg; assay type: ADME, organism-based, Canis lupus familiaris; conditions: in vivo; summary of the method: as §4
[14] = Cmax in fed Beagle dog at 5.0 mg/kg, po; assay type: ADME, organism-based, Canis lupus familiaris; design: dose 5 mg/kg, route oral; conditions: in vivo
Summary of the method: (§5)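 Beagles fed one can of wet dog food 1 h before gavage of drug suspended in 0.1% methyl cellulose pH 2. Serum from jugular venipuncture at 0.25–24 h postdose, GC-MS analysis (LLOQ 1.0 ng/mL). Bioavailability = dose-normalized oral AUC(0–∞) over i.v. AUC(0–∞).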

[15] = Tmax in fed Beagle dog at 5.0 mg/kg, po; assay type: ADME, organism-based, Canis lupus familiaris; design: dose 5 mg/kg, route oral; conditions: in vivo; summary of the method: as §5
[16] = Oral bioavailability in fed Beagle dog at 5.0 mg/kg; assay type: ADME, organism-based, Canis lupus familiaris; conditions: in vivo; summary of the method: as §5
[17] = Solubility at pH 7; assay type: physicochemical; conditions: buffer
[18] = Solubility at pH 2; assay type: physicochemical; conditions: buffer
[19] = target: T2, Corticotropin-releasing factor receptor 1 (Homo sapiens, UniProt P34998); experiment: Antagonist activity at human CRF1 receptor assessed as oCRF-stimulated adenylate cyclase activity after 15 mins by liquid scintillation counting; assay type: functional; conditions: read-out: Ki app
T2 sequence (P34998 whole entry): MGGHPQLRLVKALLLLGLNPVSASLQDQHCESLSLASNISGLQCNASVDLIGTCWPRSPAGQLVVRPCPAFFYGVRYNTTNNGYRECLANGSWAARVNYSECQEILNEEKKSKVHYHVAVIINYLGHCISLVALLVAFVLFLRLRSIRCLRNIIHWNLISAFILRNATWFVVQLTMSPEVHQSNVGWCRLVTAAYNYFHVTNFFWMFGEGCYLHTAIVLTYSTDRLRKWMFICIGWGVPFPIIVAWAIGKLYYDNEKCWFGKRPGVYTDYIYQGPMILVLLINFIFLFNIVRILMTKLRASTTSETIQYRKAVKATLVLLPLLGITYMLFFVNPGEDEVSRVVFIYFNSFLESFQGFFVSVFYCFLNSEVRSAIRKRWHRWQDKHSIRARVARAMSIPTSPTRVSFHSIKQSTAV

[20] = target: T3, Corticotropin-releasing factor receptor 2 (Homo sapiens, UniProt Q13324); experiment: Binding affinity for human CRF2 receptor; conditions: read-out: Ki app
T3 sequence (Q13324 whole entry): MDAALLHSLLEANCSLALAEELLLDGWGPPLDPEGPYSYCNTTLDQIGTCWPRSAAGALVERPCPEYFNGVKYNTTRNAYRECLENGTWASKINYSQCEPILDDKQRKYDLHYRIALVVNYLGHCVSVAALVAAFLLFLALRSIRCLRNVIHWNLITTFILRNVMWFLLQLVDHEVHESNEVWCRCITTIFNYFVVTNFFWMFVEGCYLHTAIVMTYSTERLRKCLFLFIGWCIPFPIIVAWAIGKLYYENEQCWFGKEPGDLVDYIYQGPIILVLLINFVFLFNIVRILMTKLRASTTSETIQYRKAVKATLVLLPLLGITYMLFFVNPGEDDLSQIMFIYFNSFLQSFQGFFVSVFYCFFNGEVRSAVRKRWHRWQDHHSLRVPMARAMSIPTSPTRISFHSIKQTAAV

[21] = organism: Rattus norvegicus; experiment: Inhibition of CRF-induced […] of HPA axis in Sprague-Dawley rat assessed as increase in ACTH levels by radioimmunoassay; assay type: functional; conditions: read-out: MED
Summary of the method: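 Oral pretreatment in rats, N = 10 per group, then i.v. CRF 4 µg/kg; plasma ACTH measured. Minimum effective dose versus CRF alone by one-way ANOVA with Dunnett's post hoc test, p < 0.05.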

[22] = tested on: Rattus norvegicus; experiment: Inhibition of CRF-induced exitation of locus coerulus neurons in iv dosed Sprague-Dawley rat; assay type: functional; conditions: read-out: ID50 (the source's name)
[23] = tested on: Rattus norvegicus; experiment: Inhibition of CRF-induced startle response in Sprague-Dawley rat at 17.8 mg/kg, po; assay type: functional, organism-based; design: dose 17.8 mg/kg
Summary of the method: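 CRF 1 µg given icv to rats to enhance acoustic startle; compound dosed p.o. beforehand, with baseline startle also recorded.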

[24] = tested on: Rattus norvegicus; experiment: Inhibition of fear-potentiated startle response in Sprague-Dawley rat at 0.32 to 3.2 mg/kg, po; assay type: functional; design: scale not given: the % may be the effect or the level left; conditions: dose mg/kg 0.32-3.2
[25] = tested on: Rattus norvegicus; experiment: Inhibition of fear-potentiated startle response in Sprague-Dawley rat at 10 mg/kg, po; assay type: functional, organism-based; design: dose 10 mg/kg
[26] = Cmax in fasted Beagle dog at 1.0 mg/kg, po; assay type: ADME, organism-based, Canis lupus familiaris; design: dose 1 mg/kg, route oral; conditions: in vivo; summary of the method: as §4
[27] = Tmax in fasted Beagle dog at 1.0 mg/kg, po; assay type: ADME, organism-based, Canis lupus familiaris; design: dose 1 mg/kg, route oral; conditions: in vivo; summary of the method: as §4
[28] = Oral bioavailability in fasted Beagle dog at 1.0 mg/kg; assay type: ADME, organism-based, Canis lupus familiaris; conditions: in vivo; summary of the method: as §4
[29] = Solubility at pH 2.4; assay type: physicochemical; conditions: buffer
[30] = target: T1, Corticotropin-releasing factor receptor 1; experiment: Antagonist activity at CRF1 receptor in rat cortical membrane assessed as oCRF-stimulated adenylate cyclase activity after 15 mins by liquid scintillation; assay type: functional, cell membranes; conditions: read-out: Ki app
[31] = Cmax in fed Beagle dog at 1.0 mg/kg, po; assay type: ADME, organism-based, Canis lupus familiaris; design: dose 1 mg/kg, route oral; conditions: in vivo; summary of the method: as §5
[32] = Tmax in fed Beagle dog at 1.0 mg/kg, po; assay type: ADME, organism-based, Canis lupus familiaris; design: dose 1 mg/kg, route oral; conditions: in vivo; summary of the method: as §5
[33] = Oral bioavailability in fed Beagle dog at 1.0 mg/kg; assay type: ADME, organism-based, Canis lupus familiaris; conditions: in vivo; summary of the method: as §5
[34] = Fraction unbound ligand in human serum; assay type: ADME, cell-free
[35] = target: T4, Corticotropin-releasing factor receptor 1 (Rattus norvegicus) (UniProt P35353); experiment: as §1
T4 sequence (whole entry): T1 sequence (P35353 whole entry)

Structure (SMILES): CC[C@@H](CO)Nc1cc(C)nc(Oc2c(C)cc(Cl)cc2C)c1C(=O)OC
IC50 [1]: 6.4 nM | inhibition in vivo at 3.2 mg/kg [2]: 111% | inhibition in vivo at 3.2 mg/kg [3]: 86% | microsomal CLint [5]: 47 µL/min/mg

Structure (SMILES): CCC(CC)Oc1cc(C)nc(Nc2c(C)cc(C)cc2C)c1C
IC50 [1]: 3.7 nM

Structure (SMILES): CCC(CC)Nc1cc(C)nc(Nc2c(C)cc(C)cc2C)c1C
IC50 [1]: 750 nM | pKa [6]: 9.3

Structure (SMILES): CCC(CC)Oc1cc(C)nc(Oc2c(C)cc(C)cc2C)c1C
clearance [7]: 4.1 mL/min/kg | Vd [8]: 1.1 L/kg | Vd [9]: 3.1 L/kg | half-life [10]: 8.3 h | Cmax [11]: 187 ng/mL | Tmax [12]: 1.5 h | bioavailability [13]: 3.6% | Cmax [14]: 1740 ng/mL | IC50 [1]: 6.8 nM | inhibition in vivo at 3.2 mg/kg [2]: 75% | inhibition in vivo at 3.2 mg/kg [3]: 72% | Tmax [15]: 1.9 h | bioavailability [16]: 37%

Structure (SMILES): CCC(CC)Oc1cc(C)nc(Oc2c(C)cc(C)cc2C)c1C.CS(=O)(=O)O
pKa [6]: 3.6 | solubility [17]: 0.2 µg/mL | solubility [18]: 3 µg/mL

Structure (SMILES): CC[C@@H](CO)Nc1cc(C)nc(Oc2c(C)cc(Cl)cc2C)c1C(=O)NC
IC50 [1]: 31 nM | inhibition in vivo at 3.2 mg/kg [2]: 86% | inhibition in vivo at 3.2 mg/kg [3]: 63% | fraction unbound [34]: 0.045

Structure (SMILES): CCC(CC)Oc1cc(C)nc(Nc2c(C)cc(C)cc2C)c1C(=O)O
Activity [35]: inactive

More lines, main results first:

IC50 [1]: 7.2 nM | half-life [4]: 0.5 h
Structure (SMILES): CCC(CC)Nc1cc(C)nc(Oc2c(C)cc(Cl)cc2C)c1C
inhibition in vivo at 3.2 mg/kg [2]: 79% | inhibition in vivo at 3.2 mg/kg [3]: 72%

Ki [19]: 12 nM | Ki [20]: > 10000 nM | clearance [7]: 17 mL/min/kg | Vd [8]: 5.3 L/kg | Vd [9]: 12 L/kg | half-life [10]: 8.8 h | Cmax [26]: 46.2 ng/mL | Tmax [27]: 1.8 h | bioavailability [28]: 22% | IC50 [1]: 5.1 nM | solubility [29]: 5400 µg/mL (≈ 16.5 mM) | pKa [6]: 6.9 | solubility [17]: 0.1 µg/mL (≈ 0.000306 mM) | half-life [4]: 0.633 h | Ki [30]: 12 nM | Cmax [31]: 131 ng/mL | Tmax [32]: 2 h | bioavailability [33]: 64%
Structure (SMILES): CCC(CC)Nc1cc(C)nc(Oc2c(C)cc(C)cc2C)c1C
minimal effective dose [21]: 10 mg/kg | ED50 [22]: < 0.01 mg/kg | Activity [23]: Active | Activity [24]: 62% | Activity [25]: Active | inhibition in vivo at 3.2 mg/kg [2]: 81% | inhibition in vivo at 3.2 mg/kg [3]: 49%

IC50 [1]: 5.6 nM
Structure (SMILES): CCC(CC)Nc1cc(C)nc(Oc2c(C)cc(Br)cc2C)c1C
inhibition in vivo at 3.2 mg/kg [2]: 86% | inhibition in vivo at 3.2 mg/kg [3]: 81%
